Experimental data from ChEMBL document CHEMBL1136835, “CB2 selective sulfamoyl benzamides: optimization of the amide functionality” (Bioorg Med Chem Lett, 2009).

How the values were obtained:
[1] = biological target: T1, Cannabinoid receptor 2 (Homo sapiens, UniProt P34972); experiment: Displacement of [3H]CP-55940 from human cloned CB2 receptor by scintillation spectrometry
Summary of the method: (§1)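 Cloned human CB1 or CB2 receptor membranes incubated with 0.2–0.6 nM [3H]CP55940 in 50 mM Tris–HCl pH 7.0 with 5.0 mM MgCl2, 1.0 mM EGTA and 1.0 mg/ml fatty-acid-free BSA. CB2 ran 60 min at room temperature and CB1 120 min at 30 °C. Samples filtered through PEI/BSA-soaked GF/C filters and rinsed six times with cold buffer. Counted by scintillation, with nonspecific binding defined by WIN55212-2. Ki is the geometric mean of at least three determinations.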

[2] = biological target: T2, Cannabinoid receptor 1 (Homo sapiens, UniProt P21554); experiment: Displacement of [3H]CP-55940 from human cloned CB1 receptor by scintillation spectrometry; summary of the method: as §1
T2 sequence (P21554 whole entry): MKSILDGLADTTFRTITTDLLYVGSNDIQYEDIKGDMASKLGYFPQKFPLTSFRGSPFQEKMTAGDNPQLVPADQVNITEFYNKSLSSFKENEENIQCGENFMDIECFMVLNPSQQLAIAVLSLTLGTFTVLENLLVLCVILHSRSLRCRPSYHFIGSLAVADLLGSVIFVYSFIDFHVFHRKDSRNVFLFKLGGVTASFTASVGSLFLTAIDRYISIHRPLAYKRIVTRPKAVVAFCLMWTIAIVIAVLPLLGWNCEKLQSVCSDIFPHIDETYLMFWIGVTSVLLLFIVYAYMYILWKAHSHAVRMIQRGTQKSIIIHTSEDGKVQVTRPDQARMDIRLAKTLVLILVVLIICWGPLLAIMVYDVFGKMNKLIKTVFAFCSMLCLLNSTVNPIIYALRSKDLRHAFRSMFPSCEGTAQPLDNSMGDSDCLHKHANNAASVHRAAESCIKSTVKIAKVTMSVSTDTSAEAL

[3] = biological target: T1, Cannabinoid receptor 2; experiment: Agonist activity at human cloned CB2 receptor assessed as stimulation of [35S]GTPgammaS binding
[4] = organism: Homo sapiens; experiment: Ratio of Ki for human cloned CB1 receptor to Ki for human cloned CB2 receptor; summary of the method: as §1
[5] = Metabolic stability in rat liver microsomes after 30 mins; type: ADME, Microsome; conditions: read-out: Stability
[6] = Metabolic stability in human liver microsomes after 30 mins; type: ADME, Microsome; conditions: read-out: Stability
[7] = test system: Rattus norvegicus; experiment: Antiallodynic activity in rat hind paw incisional model assessed as mechanical paw-withdrawal threshold at 300 mg/kg, po after 120 mins in presence of aminobenzotriazole relative to aminobenzotriazole-treated control; type: functional
Summary of the method: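 Rat hindpaw incision model. Rats pretreated with the P450 suicide inhibitor aminobenzotriazole, then dosed 300 mg/kg po 120 min before testing. Left hindpaw mechanical withdrawal threshold read, N = 8 per group. One-way ANOVA with protected t-test against ABT-vehicle incised animals.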

[8] = test system: Rattus norvegicus; experiment: Antiallodynic activity in rat hind paw incisional model assessed as mechanical paw-withdrawal threshold at 30 mg/kg, ip after 30 mins relative to control; type: functional; conditions: route intraperitoneal
Summary of the method: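 Rat hindpaw incision model. Mechanical paw-withdrawal threshold measured on the left hindpaw, 30 min after ip dosing at 30 mg/kg. N = 8 per group. Compared with the vehicle-treated group.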

[9] = biological target: T2, Cannabinoid receptor 1; experiment: Displacement of [3H]CP-55940 from human cloned CB1 receptor at 10 uM by scintillation spectrometry

T1 sequence (P34972 whole entry): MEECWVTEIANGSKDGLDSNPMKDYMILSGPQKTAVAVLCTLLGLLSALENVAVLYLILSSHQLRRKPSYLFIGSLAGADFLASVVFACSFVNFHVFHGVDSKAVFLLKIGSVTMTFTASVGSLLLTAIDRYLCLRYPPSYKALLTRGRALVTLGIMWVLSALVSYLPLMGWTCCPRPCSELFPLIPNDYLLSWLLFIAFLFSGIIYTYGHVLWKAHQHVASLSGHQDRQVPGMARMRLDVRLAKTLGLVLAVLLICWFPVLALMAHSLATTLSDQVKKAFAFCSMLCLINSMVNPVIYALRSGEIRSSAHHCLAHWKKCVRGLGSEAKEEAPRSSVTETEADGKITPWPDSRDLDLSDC

Compound | Ki [1] [nM] | Ki [2] [nM] | EC50 [3] [nM] | Ratio Ki [4] | remaining at 0.5 h [5] [%] | remaining at 0.5 h [6] [%] | Activity [7] [%] | Activity [8] [%] | Activity [9] [%]
O=C(NCc1ccccc1)c1ccc(Br)c(S(=O)(=O)N2CCOCC2)c1 | 800 | > 1000 |  |  |  |  |  |  | 
Cc1ccc(NC(=O)[C@@H]2C(C)(C)[C@@H]3CC[C@@]2(C)C3)cc1S(=O)(=O)N1CCOCC1 | 1.7 | 640 | 9.6 | 380 |  |  |  |  | 
Cc1ccc(-c2nc(C(C)(C)C)c[nH]2)cc1S(=O)(=O)N1CCOCC1 | 23 | 1100 | 58 | 48 |  |  |  |  | 
Cc1ccc(NC(=O)[C@@H]2C[C@@]3(C)CC[C@]2(C)O3)cc1S(=O)(=O)N1CCOCC1 | 660 | 2900 |  | 4.4 |  |  |  |  | 
Cc1ccc(NC(=O)C2CCCCC2C)cc1S(=O)(=O)N1CCOCC1 (stereo unspecified) | 14 | 1800 | 42 | 130 |  |  |  |  | 
Cc1ccc(NC(=O)C2CCCCC2)cc1S(=O)(=O)N1CCOCC1 | 120 | 1900 |  | 16 |  |  |  |  | 
Cc1ccc(NC(=O)C2C(C)(C)C2(C)C)cc1S(=O)(=O)N1CCOCC1 | 23 | 3400 | 11 | 150 | 2 | 1 | 262 | 183 | 
Cc1ccc(NC(=O)C(C)(C)C)cc1S(=O)(=O)N1CCOCC1 | 540 |  |  |  |  |  |  |  | 4.7
Cc1ccc(-c2noc(CC3CCCCC3)n2)cc1S(=O)(=O)N1CCOCC1 | 130 | 740 | 110 | 5.9 |  |  |  |  | 
Cc1ccc(-c2cc(CC3CCCCC3)[nH]n2)cc1S(=O)(=O)N1CCOCC1 | 87 | 1400 | 190 | 16 |  |  |  |  | 
Cc1ccc(NC(=O)[C@H]2C[C@@]3(C)CC[C@]2(C)O3)cc1S(=O)(=O)N1CCOCC1 | 2000 |  |  |  |  |  |  |  | 44
Cc1ccc(-c2n[nH]c(CC3CCCCC3)n2)cc1S(=O)(=O)N1CCOCC1 | 27 | 310 | 57 | 11 |  |  |  |  | 
Cc1ccc(-c2noc(CC(C)(C)C)n2)cc1S(=O)(=O)N1CCOCC1 | 59 | 270 | 70 | 4.5 |  |  |  |  | 
Cc1ccc(NC(=O)C2(C)CCCCC2)cc1S(=O)(=O)N1CCOCC1 | 35 | 1200 | 33 | 34 |  |  |  |  | 
Cc1ccc(-c2nc(CC(C)(C)C)c[nH]2)cc1S(=O)(=O)N1CCOCC1 | 36 | 1100 | 47 | 31 |  |  |  |  | 
Cc1ccc(-c2nc(CC(C)(C)C)cs2)cc1S(=O)(=O)N1CCOCC1 | 5.2 | 200 | 23 | 38 |  |  |  |  | 
Cc1ccc(-c2cc(C(C)(C)C)[nH]n2)cc1S(=O)(=O)N1CCOCC1 | 160 | 6990 | 130 |  |  |  |  |  | 
Cc1ccc(NC(=O)C2CCCCC2(C)C)cc1S(=O)(=O)N1CCOCC1 (stereo unspecified) | 11 | 790 | 8400 | 72 |  |  |  |  | 
Cc1ccc(NC(=O)c2cccc(Cl)c2)cc1S(=O)(=O)N1CCOCC1 | 120 | 270 | 220 | 2.3 |  |  |  |  | 

Compound | Ki [1] [nM] | Ki [2] [nM] | EC50 [3] [nM] | Ratio Ki [4] | remaining at 0.5 h [5] [%] | remaining at 0.5 h [6] [%] | Activity [7] [%] | Activity [8] [%] | Activity [9] [%]
Cc1ccc(-c2n[nH]c(CC(C)(C)C)n2)cc1S(=O)(=O)N1CCOCC1 | 85 | 140 | 64 | 1.6 |  |  |  |  | 
Cc1ccc(-c2nnn[nH]2)cc1S(=O)(=O)N1CCOCC1 | > 5000 | > 5000 |  |  |  |  |  |  | 
Cc1ccc(NC(=O)c2ccc(Cl)cc2)cc1S(=O)(=O)N1CCOCC1 | 2900 |  |  |  |  |  |  |  | 25
Cc1ccc(-c2cnc(C(C)(C)C)[nH]2)cc1S(=O)(=O)N1CCOCC1 |  |  |  | 9.4 |  |  |  |  | 
Cc1ccc(-c2nnn(CC3CCCCC3)n2)cc1S(=O)(=O)N1CCOCC1 | 82 | 560 | 78 | 6.9 |  |  |  |  | 
Cc1ccc(C(=O)NC(C(C)(C)C)C(C)(C)C)cc1S(=O)(=O)N1CCOCC1 |  |  |  | 9 |  |  |  |  | 
Cc1ccc(-c2cc(CC(C)(C)C)[nH]n2)cc1S(=O)(=O)N1CCOCC1 | 75 | 750 | 120 | 10 |  |  |  |  | 
Cc1ccc(-c2n[nH]c(C(C)(C)C)n2)cc1S(=O)(=O)N1CCOCC1 | 100 | 530 | 130 | 5.3 |  |  |  |  | 
Cc1ccc(-c2c[nH]c(C(C)(C)C)n2)cc1S(=O)(=O)N1CCOCC1 | 81 | 770 | 130 |  |  |  |  |  | 
Cc1ccc(C(=O)N[C@@H]2C(C)(C)[C@@H]3CC[C@@]2(C)C3)cc1S(=O)(=O)N1CCOCC1 | 3.9 | 130 | 4.6 | 31 |  |  |  |  | 
Cc1ccc(NC(=O)c2ccccc2Cl)cc1S(=O)(=O)N1CCOCC1 | 170 | 1100 | 390 | 6.5 |  |  |  |  | 
Cc1ccc(NC(=O)[C@H]2C(C)(C)[C@@H]3CC[C@@]2(C)C3)cc1S(=O)(=O)N1CCOCC1 | 9.4 | 1200 | 49 | 130 |  |  |  |  | 
Cc1ccc(-c2noc(C(C)(C)C)n2)cc1S(=O)(=O)N1CCOCC1 | 75 | 510 | 77 | 6.8 |  |  |  |  | 
Cc1ccc(NC(=O)C(C)(C(F)(F)F)C(F)(F)F)cc1S(=O)(=O)N1CCOCC1 | 23 | 470 | 29 | 20 |  |  |  |  | 
Cc1ccc(NC(=O)C(C(C)(C)C)C(C)(C)C)cc1S(=O)(=O)N1CCOCC1 | 11 | 1200 | 31 | 110 |  |  |  |  | 
Cc1ccc(-c2nc(C(C)(C)C)cs2)cc1S(=O)(=O)N1CCOCC1 | 5.7 | 260 | 21 | 47 |  |  |  |  | 
Cc1ccc(C(=O)N[C@H]2C(C)(C)[C@@H]3CC[C@@]2(C)C3)cc1S(=O)(=O)N1CCOCC1 | 48 | 540 | 25 | 11 |  |  |  |  | 
Cc1ccc(-c2nc(CC3CCCCC3)cs2)cc1S(=O)(=O)N1CCOCC1 | 23 | 390 | 120 | 17 |  |  |  |  | 
Cc1ccc(-c2nnn(CC(C)(C)C)n2)cc1S(=O)(=O)N1CCOCC1 | 17 | 130 | 49 | 7.6 |  |  |  |  | 
